Most compounds without a hit are left out; they make up all but 1.3% or so of the library.
RAD52 inh – inhibitors of human RAD52 DNA annealing; AID 651710; inhibition, % at 18.7 µM; recombinant RAD52 DNA annealing, FRET fluorescence; 0.46% of 360,000 active;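 active means every replicate showing at least 50% inhibition; inconclusive means mean inhibition at least 50% but not in every replicate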
PAX8 reporter – inhibitors of PAX8 transcriptional activity in RMG-I cells. RMG-I TPO-luciferase reporter, SteadyGlo, 24 h. inhibition, % at 12.6 µM. 1.2% of 360,000 active;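 active means mean replicate inhibition at least 60% with every replicate also reaching 60%; inconclusive means only one of the two criteria is met; inactive means mean below 60% and not all replicates reaching 60%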;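 further: luciferase light reporting Pax8 driven TPO promoter activity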
FN deposit inh – fibronectin deposition inhibition; AH1F fibroblasts, Alexa488-fibronectin deposition fluorescence, overnight; inhibition, % at 12.6 µM; 0.086% of 350,000 active; AID 743247;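 active means mean inhibition across replicates of 30% or more, regardless of how many single replicates reach that level; inconclusive means mean under 30% yet at least half of replicates reach 30%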
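Measured by – fluorescence 485/525 nm · System – AH1F fibroblast monolayer, labelled fibronectin deposition · Amount – 10000 cells per well · Buffer or medium – serum-reduced DMEM (2% serum) · Doses – single dose, pinned · Also added – fluorescent fibronectin at 24 nM final · Schedule – 1 h cell attachment, overnight exposure to compound and label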
RAD54 branch – inhibitors of human RAD54 branch migration; Q92698; RAD54 Holliday junction branch migration, FAM/BHQ fluorescence; inhibition, % at 10.4 µM; 0.14% of 360,000 active; AID 602329;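 active means mean normalized replicate activity at least 40 and at least half of replicates scoring 40 or more; inconclusive means only one of the two criteria met; inactive means mean below 40 and under half of replicates reaching 40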;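 further: inhibitors cause a drop in the FAM fluorescence signal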
Target sequence (Q92698 whole entry, looked up): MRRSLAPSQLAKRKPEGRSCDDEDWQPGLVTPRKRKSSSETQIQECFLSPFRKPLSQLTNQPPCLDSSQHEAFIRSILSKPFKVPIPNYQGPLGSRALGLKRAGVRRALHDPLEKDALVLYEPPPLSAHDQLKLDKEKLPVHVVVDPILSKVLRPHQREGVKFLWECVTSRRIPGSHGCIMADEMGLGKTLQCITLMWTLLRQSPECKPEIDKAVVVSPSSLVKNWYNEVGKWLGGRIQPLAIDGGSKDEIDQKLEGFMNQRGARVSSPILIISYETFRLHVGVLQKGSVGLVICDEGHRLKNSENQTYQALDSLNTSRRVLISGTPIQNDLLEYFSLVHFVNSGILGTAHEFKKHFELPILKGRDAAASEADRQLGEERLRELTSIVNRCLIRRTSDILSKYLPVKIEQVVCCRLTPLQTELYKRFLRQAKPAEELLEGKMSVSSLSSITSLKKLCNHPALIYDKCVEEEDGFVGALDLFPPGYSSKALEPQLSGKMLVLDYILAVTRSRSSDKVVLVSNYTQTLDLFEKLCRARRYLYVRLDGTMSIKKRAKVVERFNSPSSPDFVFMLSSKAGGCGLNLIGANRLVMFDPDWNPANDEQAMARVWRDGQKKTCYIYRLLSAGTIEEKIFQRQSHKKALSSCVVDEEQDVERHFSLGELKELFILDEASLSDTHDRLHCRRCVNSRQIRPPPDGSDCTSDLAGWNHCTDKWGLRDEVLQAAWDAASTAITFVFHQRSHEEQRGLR
RAD52 DNA ctr – counter-screen for RAD52 inhibitors: DNA binding compounds; shares compounds with RAD52 inh; Salmon sperm DNA/acridine orange FP displacement; AC50, µM; 8% of 1,000 active; AID 652128;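 active means fitted half-maximal concentration for signal loss at or below twice the highest dose tested, in every separate run, actives reach about 64 µM in these data; inconclusive means runs disagree, or flat partial signal loss, or poor fit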
Hits are given with their value; ! = a repeat was not active.

For O=C(C1CCCC1)N1CCC(CC2CC(c3ccc(Cl)cc3)=NO2)(C(=O)NCC2CCCCC2)CC1 (centres undefined) the results were RAD52 inh 99.3, PAX8 reporter inactive, FN deposit inh inactive, RAD54 branch inactive and RAD52 DNA ctr inactive.
`CC(=O)ON1C(C)(C)CC(OC(=O)c2ccccc2)CC1(C)C` gave PAX8 reporter inactive, FN deposit inh inactive and RAD54 branch inactive.
CC(C)C[C@@H](CN1CCC[C@H]1CN1C(=O)C(=O)NC[C@@H]1Cc1ccc(O)cc1)N1C[C@H](Cc2ccccc2)N(CC2CCCCCC2)C(=O)C1=O was read as RAD52 inh inactive, PAX8 reporter inactive and FN deposit inh inactive.
Screening CCOc1ccc2c(C)nc(NC3=NC(C)(C)C=C(C)N3)nc2c1 returned RAD52 inh 91.1, PAX8 reporter inactive, FN deposit inh inactive, RAD54 branch inactive and RAD52 DNA ctr inactive.
Screening CCOC(=O)c1c(CSc2ccc(CC)cc2)oc2ccc(O)c(CN(C)C)c12 returned RAD52 inh 57.8, PAX8 reporter inactive, FN deposit inh inactive, RAD54 branch inactive and RAD52 DNA ctr inactive.
`COc1ccc(OC)c2nc3c(C(=O)NCCN(C)C)cccc3nc12` gave RAD52 inh 105, FN deposit inh inactive and RAD52 DNA ctr 4.7µM.
CCCCCCCCCCOC(=O)Cn1c(COc2ccc(Cl)cc2)[n+](C)c2ccccc21 was read as RAD52 inh 76.5, PAX8 reporter inactive, FN deposit inh inactive, RAD54 branch 56.9 and RAD52 DNA ctr inactive.
`Nc1ccc(N2CCN(CCCCN3C(=O)C4CCCN4C3=O)CC2)cc1` (centres undefined) gave RAD52 inh 101.1, PAX8 reporter inactive, FN deposit inh inactive and RAD52 DNA ctr inactive.
`Cc1ccc2c(c1)c1c(n2CC(O)CNC(C)(C)C)CCCC1` (centres undefined) gave RAD52 inh 52.2, PAX8 reporter inactive, FN deposit inh inactive, RAD54 branch inactive and RAD52 DNA ctr inactive.
`COc1ccc(CN(C)C[C@H]2OCCCC[C@H](C)Oc3ccc(NC(=O)Nc4ccccc4)cc3C(=O)N([C@@H](C)CO)C[C@@H]2C)cc1` gave PAX8 reporter inactive, FN deposit inh inactive and RAD54 branch inactive.
`CCOC(=O)c1c(C)n(-c2ccc(C)cc2)c2ccc(OCC(O)CN3CCN(C)CC3)cc12` (centres undefined) gave RAD52 inh 97.2, PAX8 reporter inactive, FN deposit inh inactive and RAD52 DNA ctr inactive.
Cn1c(=O)oc2cc(S(=O)(=O)CCC(=O)N3CCN(c4ccccc4F)CC3)ccc21 was read as RAD52 inh inactive, PAX8 reporter inactive, FN deposit inh inactive and RAD54 branch inactive.
`COc1ccc(/C=N/Nc2cc(C)nc3c(C)cccc23)cc1` gave RAD52 inh 80.4, PAX8 reporter inactive, FN deposit inh inactive, RAD54 branch 61.0 and RAD52 DNA ctr inconclusive.
Screening COC(=O)Cn1cnc2c(C#N)c3n(c2c1=O)CCCC3 returned FN deposit inh inactive and RAD54 branch inactive.
`Cn1c(Cn2c(=O)sc3ccccc32)nnc1SCc1ccccc1F` gave RAD52 inh inactive, PAX8 reporter inactive, FN deposit inh inactive and RAD54 branch inactive.
For COCCN1CCn2c(nc3cc(Nc4nnc(C)c5ccccc45)ccc32)C1 the results were RAD52 inh 72.3, PAX8 reporter inactive, FN deposit inh inactive and RAD52 DNA ctr inactive.
`CN(C)CCNc1ccc(CO)c2oc3ccc(O)cc3c(=O)c12` gave RAD52 inh 80.9, FN deposit inh inactive and RAD52 DNA ctr 55.2µM.
`CC(C)NC(=O)N1[C@H](CO)[C@H](c2ccccc2)[C@H]1CNC(=O)CN(C)C` gave PAX8 reporter inactive, FN deposit inh inactive and RAD54 branch inactive.
`COc1cccc(-c2nn(-c3ccccc3)cc2C(=O)n2nnc3ccccc32)c1` gave PAX8 reporter inactive, FN deposit inh inactive and RAD54 branch inactive.
`COc1ccc(-c2cc(CNc3nc(NCc4ccccc4OC)nc4ccsc34)on2)cc1` gave RAD52 inh 61.4, PAX8 reporter inactive, FN deposit inh inactive, RAD54 branch inactive and RAD52 DNA ctr inactive.
COc1cc(NCCCCC(C)N)c2nccc(C)c2c1 (centres undefined) was read as RAD52 inh 76, PAX8 reporter inactive, FN deposit inh inactive, RAD54 branch inactive and RAD52 DNA ctr inactive.
COc1ccc2cc(CNCCOCCOCCNCc3ccc4cc(OC)ccc4c3)ccc2c1 was read as RAD52 inh 63.5, PAX8 reporter 117.2, FN deposit inh inactive and RAD52 DNA ctr inactive.
Screening NCCCC[C@H](NC(=O)C1CCNCC1)c1nnc([C@@H](N)Cc2ccc(O)cc2)o1 returned RAD52 inh 73.9, PAX8 reporter inactive, FN deposit inh inactive, RAD54 branch inactive and RAD52 DNA ctr inactive.
COc1ccc(-c2c(-c3ccccc3)c(C(=O)C(=O)NCCCN(C)C)n3ccc4cc(OC)c(OC)cc4c23)cc1OC was read as RAD52 inh 94.1, PAX8 reporter inactive, FN deposit inh inactive, RAD54 branch 81.3 and RAD52 DNA ctr inactive.
CN(C)c1ccc(Nc2nc(N)c3ccccc3n2)cc1 was read as RAD52 inh inactive, PAX8 reporter 78.4, FN deposit inh inactive, RAD54 branch inactive and RAD52 DNA ctr inactive.
C/C(CCc1ccc2c(c1)OCO2)=N\NC(=O)c1ccccc1 was read as RAD52 inh inactive, PAX8 reporter inactive and FN deposit inh inactive.
`CN1CCN(c2nc(-c3ccc(Cl)s3)cs2)CC1` gave RAD52 inh 51, PAX8 reporter inactive, FN deposit inh inactive and RAD52 DNA ctr inactive.
CCCNC(=O)N1CC(=O)N2[C@H](CO)[C@@H](c3ccc(C#Cc4cccc(OC)c4)cc3)[C@H]2C1 was read as RAD52 inh inactive, PAX8 reporter inactive and FN deposit inh inactive.
For O=C(Nc1cccc(F)c1)N1C[C@@H]2N[C@H](C1)C2c1ccc(-c2cccnc2)cc1 (some centres undefined) the results were RAD52 inh inactive, PAX8 reporter inactive and FN deposit inh inactive.
For CN1CCN(CCCNC(=O)c2ccc(/C=C3\Oc4ccccc4N(Cc4ccccc4F)C3=O)cc2)CC1 the results were RAD52 inh 95.8, PAX8 reporter inactive, FN deposit inh inactive, RAD54 branch inactive and RAD52 DNA ctr inactive.
For COc1cccc(-c2cc(N3CCN(C(=O)c4ccoc4)CC3)n3nc(-c4cccc(Cl)c4)cc3n2)c1 the results were RAD52 inh inactive, PAX8 reporter inactive, FN deposit inh inactive and RAD54 branch inactive.
COc1ccc(-c2csc(N(CC3CCCO3)C(=O)c3ccc(C)cc3)n2)cc1 (centres undefined) was read as PAX8 reporter inactive, FN deposit inh inactive and RAD54 branch inactive.
C[C@@H]1CCCCO[C@@H](CN(C)Cc2ccc(C(F)(F)F)cc2)[C@@H](C)CN([C@H](C)CO)C(=O)c2cc(NS(=O)(=O)c3ccccc3)ccc2O1 was read as RAD52 inh inactive, PAX8 reporter inactive, FN deposit inh inactive and RAD54 branch inactive.
Cc1ccc(OCC(O)CNC2CCCC2)c(C)c1 (centres undefined) was read as RAD52 inh inactive, PAX8 reporter inactive, FN deposit inh inactive and RAD54 branch inactive.
Screening C=C(C(=O)c1ccccc1)C(c1ccccc1)C(C)C(=O)c1ccccc1 (centres undefined) returned PAX8 reporter inactive and FN deposit inh inactive.

Assay outcomes: PubChem, Broad Institute
